Measurements as given in ChEMBL document CHEMBL4024711, “Design, synthesis and biological evaluation of novel nitric oxide-donating protoberberine derivatives as antitumor agents” (Eur J Med Chem, 2017).
Calls of active or inactive are those of the source. The calls are words filed in the database; no cut-off is given here.

How the values were obtained:
[1] = Induction of NO release assessed as nitrite formation in PBS at 100 uM up to 300 mins by Griess assay
Outline: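 Compound at 100 μM was incubated at 37 °C in PBS, pH 7.4, containing 2% DMSO and 5.0 mM L-cysteine, in acellular or HepG2 cell lysates, and sampled over time. Samples were mixed with Griess reagent at 37 °C for 15 min and read at 540 nm. Nitrite was quantified against a sodium nitrite standard curve, in triplicate.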

HepG2 [2] = assay: Cytotoxicity against human HepG2 cells after 72 hrs by MTT assay; format: functional, cell-based; conditions: HepG2, 72 h
Outline: (§1)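 MTT assay. Cells were plated and grown 24 h at 37 °C, 5% CO2, then exposed to compound in medium with 0.1% DMSO for 72 h. MTT (5 mg/mL in PBS) was added for 4 h and absorbance read at 490 nm. IC50 was taken from dose-response curves; at least three independent experiments.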

HCT-116 = assay: Cytotoxicity against human HCT116 cells after 72 hrs by MTT assay; format: functional, cell-based; conditions: HCT-116, 72 h; outline: as §1
SMMC-7721 = assay: Cytotoxicity against human SMMC7721 cells after 72 hrs by MTT assay; format: functional, cell-based; conditions: SMMC-7721, 72 h; outline: as §1
HL-60 = assay: Cytotoxicity against human HL60 cells after 72 hrs by MTT assay; format: functional, cell-based; conditions: HL-60, 72 h; outline: as §1
L02 = assay: Cytotoxicity against human LO2 cells after 72 hrs by MTT assay; format: cell-based; conditions: L02, 72 h; outline: as §1
HepG2 [3] = assay: Cell cycle arrest in human HepG2 cells assessed as accumulation at G2 phase at 0.5 uM after 72 hrs by propidium iodide staining based flow cytometric method (reference value: 17.45%); format: functional
Outline: (§2)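 HepG2 cells were seeded and grown 24 h at 37 °C, 5% CO2. They were then exposed to 0, 0.5, 1 or 2 μM for 72 h, fixed in 70% ethanol at 4 °C for 12 h, and stained with RNase A plus propidium iodide for 30 min. DNA content was measured by flow cytometry to give the cell-cycle phase distribution.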

H22 [4] = assay: Antitumor activity against […] H22 cells xenografted in ICR mouse assessed as tumor weight at 15 mg/kg, iv administered once daily for 21 days measured post last dose (reference value: 4.38 +/- 0.16 g); format: functional
HepG2 [5] = assay: Induction of apoptosis in human HepG2 cells assessed as early apoptotic cells at 0.5 uM after 72 hrs by Annexin V-APC/7-AAD staining based flow cytometric method (reference value: 2.06%); format: functional
HepG2 [6] = assay: Induction of apoptosis in human HepG2 cells assessed as live cells at 2 uM after 72 hrs by Annexin V-APC/7-AAD staining based flow cytometric method (reference value: 94.99%); format: functional
HepG2 [7] = assay: Induction of apoptosis in human HepG2 cells assessed as necrotic cells at 0.5 uM after 72 hrs by Annexin V-APC/7-AAD staining based flow cytometric method (reference value: 2.44%); format: functional
HepG2 [8] = assay: Cell cycle arrest in human HepG2 cells assessed as accumulation at G1 phase at 1 uM after 72 hrs by propidium iodide staining based flow cytometric method (reference value: 56.77%); format: functional; outline: as §2
HepG2 [9] = assay: Induction of apoptosis in human HepG2 cells after 72 hrs by Annexin V-APC/7-AAD staining based flow cytometric method; format: functional, cell-based
HepG2 [10] = assay: Induction of apoptosis in human HepG2 cells assessed as late apoptotic cells at 1 uM after 72 hrs by Annexin V-APC/7-AAD staining based flow cytometric method (reference value: 0.51%); format: functional
HepG2 [11] = assay: Cell cycle arrest in human HepG2 cells assessed as accumulation at G2 phase at 1 uM after 72 hrs by propidium iodide staining based flow cytometric method (reference value: 17.45%); format: functional; outline: as §2
HepG2 [12] = assay: Cytotoxicity against human HepG2 cells at 2 uM after 72 hrs in presence of NO scavenger PTIO by MTT assay; format: functional, cell-based
Outline: (§3)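 HepG2 cells were pretreated for 2 h with graded concentrations of carboxy-PTIO (an NO scavenger), or left unpretreated. They were then exposed to 2 μM compound for 72 h, and growth was assessed by MTT. Mean ± SD, n=3.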

HepG2 [13] = assay: Cytotoxicity against human HepG2 cells at 2 uM after 72 hrs by MTT assay; format: functional, cell-based; outline: as §3
HepG2 [14] = assay: Induction of apoptosis in human HepG2 cells assessed as late apoptotic cells at 0.5 uM after 72 hrs by Annexin V-APC/7-AAD staining based flow cytometric method (reference value: 0.51%); format: functional
HepG2 [15] = assay: Disruption of mitochondrial membrane potential in human HepG2 cells assessed as collapse of the mitochondrial membrane potential at 1 uM after 72 hrs by JC1 staining based flow cytometric method (reference value: 3.05%); format: functional
Outline: (§4)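 HepG2 cells were exposed to 0, 0.5, 1 or 2 μM for 72 h, washed in PBS, and resuspended in JC-1 incubation buffer at 37 °C for 15 min. The fractions of cells with healthy or collapsed mitochondrial membrane potential were determined by flow cytometry.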

HepG2 [16] = assay: Induction of apoptosis in human HepG2 cells assessed as necrotic cells at 1 uM after 72 hrs by Annexin V-APC/7-AAD staining based flow cytometric method (reference value: 2.44%); format: functional
H22 [17] = assay: Antitumor activity against […] H22 cells xenografted in ICR mouse assessed as tumor growth inhibition at 30 mg/kg, iv administered once daily for 21 days measured post last dose relative to control; format: functional; conditions: 504 h, read-out: TGI
Mus musculus [18] = assay: Toxicity in ICR mouse xenografted with […] cells assessed as body weight at 15 mg/kg, iv administered once daily for 21 days measured post last dose (reference value: 26 +/- 0.6 g); format: organism-based; conditions: in vivo, 504 h
HepG2 [19] = assay: Disruption of mitochondrial membrane potential in human HepG2 cells assessed as intact mitochondrial membrane at 1 uM after 72 hrs by JC1 staining based flow cytometric method (reference value: 96.94%); format: functional; outline: as §4
HepG2 [20] = assay: Disruption of mitochondrial membrane potential in human HepG2 cells assessed as intact mitochondrial membrane at 0.5 uM after 72 hrs by JC1 staining based flow cytometric method (reference value: 96.94%); format: functional; outline: as §4
HepG2 [21] = assay: Induction of apoptosis in human HepG2 cells assessed as early apoptotic cells at 2 uM after 72 hrs by Annexin V-APC/7-AAD staining based flow cytometric method (reference value: 2.06%); format: functional
HepG2 [22] = assay: Induction of apoptosis in human HepG2 cells assessed as early apoptotic cells at 1 uM after 72 hrs by Annexin V-APC/7-AAD staining based flow cytometric method (reference value: 2.06%); format: functional
HepG2 [23] = assay: Cell cycle arrest in human HepG2 cells assessed as accumulation at S phase at 2 uM after 72 hrs by propidium iodide staining based flow cytometric method (reference value: 25.78%); format: functional; outline: as §2
H22 [24] = assay: Antitumor activity against […] H22 cells xenografted in ICR mouse assessed as tumor growth inhibition at 15 mg/kg, iv administered once daily for 21 days measured post last dose relative to control; format: functional; conditions: 504 h, read-out: TGI
HepG2 [25] = assay: Cell cycle arrest in human HepG2 cells assessed as accumulation at G2 phase at 2 uM after 72 hrs by propidium iodide staining based flow cytometric method (reference value: 17.45%); format: functional; outline: as §2
HepG2 [26] = assay: Cell cycle arrest in human HepG2 cells assessed as accumulation at S phase at 0.5 uM after 72 hrs by propidium iodide staining based flow cytometric method (reference value: 25.78%); format: functional; outline: as §2
HepG2 [27] = assay: Induction of apoptosis in human HepG2 cells assessed as live cells at 0.5 uM after 72 hrs by Annexin V-APC/7-AAD staining based flow cytometric method (reference value: 94.99%); format: functional
HepG2 [28] = assay: Disruption of mitochondrial membrane potential in human HepG2 cells assessed as intact mitochondrial membrane at 2 uM after 72 hrs by JC1 staining based flow cytometric method (reference value: 96.94%); format: functional; outline: as §4
HepG2 [29] = assay: Induction of apoptosis in human HepG2 cells assessed as live cells at 1 uM after 72 hrs by Annexin V-APC/7-AAD staining based flow cytometric method (reference value: 94.99%); format: functional
HepG2 [30] = assay: Disruption of mitochondrial membrane potential in human HepG2 cells assessed as collapse of the mitochondrial membrane potential at 2 uM after 72 hrs by JC1 staining based flow cytometric method (reference value: 3.05%); format: functional; outline: as §4
Mus musculus [31] = assay: Toxicity in ICR mouse xenografted with […] cells assessed as body weight at 30 mg/kg, iv administered once daily for 21 days measured post last dose (reference value: 26 +/- 0.6 g); format: organism-based; conditions: in vivo, 504 h
HepG2 [32] = assay: Cell cycle arrest in human HepG2 cells assessed as accumulation at G1 phase at 0.5 uM after 72 hrs by propidium iodide staining based flow cytometric method (reference value: 56.77%); format: functional; outline: as §2
HepG2 [33] = assay: Disruption of mitochondrial membrane potential in human HepG2 cells assessed as collapse of the mitochondrial membrane potential at 0.5 uM after 72 hrs by JC1 staining based flow cytometric method (reference value: 3.05%); format: functional; outline: as §4
HepG2 [34] = assay: Induction of apoptosis in human HepG2 cells assessed as late apoptotic cells at 2 uM after 72 hrs by Annexin V-APC/7-AAD staining based flow cytometric method (reference value: 0.51%); format: functional
HepG2 [35] = assay: Induction of apoptosis in human HepG2 cells assessed as necrotic cells at 2 uM after 72 hrs by Annexin V-APC/7-AAD staining based flow cytometric method (reference value: 2.44%); format: functional
HepG2 [36] = assay: Cell cycle arrest in human HepG2 cells assessed as accumulation at S phase at 1 uM after 72 hrs by propidium iodide staining based flow cytometric method (reference value: 25.78%); format: functional; outline: as §2
HepG2 [37] = assay: Cell cycle arrest in human HepG2 cells assessed as accumulation at G1 phase at 2 uM after 72 hrs by propidium iodide staining based flow cytometric method (reference value: 56.77%); format: functional; outline: as §2
H22 [38] = assay: Antitumor activity against […] H22 cells xenografted in ICR mouse assessed as tumor weight at 30 mg/kg, iv administered once daily for 21 days measured post last dose (reference value: 4.38 +/- 0.16 g); format: functional

For `COc1ccc2cc3[n+](cc2c1OCCCCCCCCCCCCO[N+](=O)[O-])CCc1cc2c(cc1-3)OCO2`, the Activity [1] was “Active” and the IC50 (HepG2 [2]) was 2.52 µM.

For `COc1ccc2c(Br)c3[n+](cc2c1OCCCCCCCCO[N+](=O)[O-])CCc1cc2c(cc1-3)OCO2`, the Activity [1] was “Active” and the IC50 (HepG2 [2]) was 4.14 µM.

Work on `COc1ccc2cc3[n+](cc2c1OCCCCCCCCO[N+](=O)[O-])CCc1cc2c(cc1-3)OCO2` yielded an IC50 (HCT-116) of 1.58 µM, an IC50 (SMMC-7721) of 2.82 µM and an IC50 (HL-60) of 1.42 µM. For the same compound, the IC50 (L02) was 33.8 µM, the Activity [1] was “Active” and the IC50 (HepG2 [2]) was 2.47 µM.

`COc1cc2c(cc1OC)-c1cc3ccc(OC)c(OCCCCCCCCCCCCO[N+](=O)[O-])c3c[n+]1CC2` showed an IC50 (HepG2 [2]) of 2.55 µM.

For `COc1cc2c(cc1OC)-c1c(Br)c3ccc(OC)c(OCCCCCCCCO[N+](=O)[O-])c3c[n+]1CC2.[Br-]`, the Activity (HepG2 [3]) was 23.38%, the Activity (H22 [4]) was 2.37 g and the Activity (HepG2 [5]) was 11.02%. For the same compound, the Activity (HepG2 [6]) was 44.44%, the IC50 (HCT-116) was 2.29 µM and the Activity (HepG2 [7]) was 1.49%. The IC50 (SMMC-7721) was 1.21 µM, the Activity (HepG2 [8]) was 47.33% and the Activity (HepG2 [9]) was “Dose-dependent effect”. For the same compound, the Activity (HepG2 [10]) was 9.11%, the Activity (HepG2 [11]) was 29.57% and the IC50 (HL-60) was 1.26 µM. For the same compound, the Activity (HepG2 [12]) was “inactive”, the Activity (HepG2 [13]) was “Active” and the Activity (HepG2 [14]) was 2.39%. It also gave an IC50 (L02) of 28.9 µM, an Activity (HepG2 [15]) of 25.5% and an Activity (HepG2 [16]) of 4.32%. The inhibition in vivo at 30 mg/kg (H22 [17]) was 62.5%, the Activity [1] was “Active” and the Activity (Mus musculus [18]) was 25.4 g. For the same compound, the Activity (HepG2 [19]) was 74.5%, the Activity (HepG2 [20]) was 87.9% and the Activity (HepG2 [21]) was 41.13%. It also gave an Activity (HepG2 [22]) of 22.97%, an Activity (HepG2 [23]) of 24.23% and an IC50 (HepG2 [2]) of 1.36 µM. For the same compound, the inhibition in vivo at 15 mg/kg (H22 [24]) was 45.9%, the Activity (HepG2 [25]) was 41.45% and the Activity (HepG2 [26]) was 25.49%. For the same compound, the Activity (HepG2 [27]) was 85.1%, the Activity (HepG2 [28]) was 59.5% and the Activity (HepG2 [29]) was 63.61%. The Activity (HepG2 [30]) was 40.5%, the Activity (Mus musculus [31]) was 25.2 g and the Activity (HepG2 [32]) was 51.14%. It also gave an Activity (HepG2 [33]) of 12.1%, an Activity (HepG2 [34]) of 10.01% and an Activity (HepG2 [35]) of 4.43%. It also gave an Activity (HepG2 [36]) of 23.1%, an Activity (HepG2 [37]) of 34.32% and an Activity (H22 [38]) of 1.64 g.
